Laboratory results: PubChem BioAssay
Active and inactive are the calls of the source.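 The calls were made as follows, unless noted: active = viability at or under a set limit in both replicates, limit being median viability minus 3 SD (cut at about 48% in these data, passing the limit was not always enough); inconclusive = at or under the limit in just one replicate; inactive = at or above the limit in both replicates.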

Assays:
[1] = SK-BR-3 cell growth inhibitors, pilot screen, 24 h, human (AID 572;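 active = viability at or below 10% of carrier control in both of two separate runs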;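 also: compound exposure lasted between 18 and 24 h rather than exactly 24 h; 100% = carrier-treated control wells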); conditions: SK-BR-3 viability, CellTiter-Glo luminescence, at 10 µM, stronger effect = lower value
[2] = HUVEC growth inhibition – cell-based, human, primary screen (AID 575;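 active = viability at or below 30% in both replicate assays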;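 also: 100% = median of untreated cell wells with 0.1% DMSO on each plate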); conditions: HUVEC proliferation, CellTiter-Glo luminescence, 72 h; at 10 µM; stronger effect = lower value
Summary of the method: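 Test system: primary human umbilical vein endothelial cells. Quantity: 1250 cells/well. Compound: single 10 µM dose, 0.1% DMSO, from 5x medium stock. Timing: 72 h treatment at 37 °C. Detection: ATP-based CellTiter-Glo luminescent read. Benchmarks: vehicle and MePR control wells. Format: 384-well plates coated with collagen.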

[3] = growth inhibitors of H69AR lung tumor, primary screen, human, duplicate replicates (AID 580); conditions: H69AR lung tumor cells viability, ATP luminescence, 72 h; at 10 µM; stronger effect = lower value;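 also: 100% = mean luminescence of untreated wells and 0% = no signal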
[4] = reversal of MRP1-mediated doxorubicin resistance, pilot screen, H69AR cells, doxorubicin co-treatment (AID 601;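 active = viability loss from added drug above about 55%, and viability with drug at most 40%, in both replicates, limit read from the data, passing the limit was not always enough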); conditions: CellTiter-Glo, 72 h, at 10 µM; for differential viability (reversal): stronger effect = higher value
[5] = 384-well plate pilot, post-Golgi transport modulator project, inhibition of yeast transport mutant growth (AID 636; in the data active = inhibition above about 31%); conditions: absorbance 615 nm, about 18 h, stronger effect = higher value
[6] = growth suppression of yeast trafficking mutant, preliminary HTS, modulators of trafficking downstream of Golgi apparatus project, 1536-format plate, OD 615 nm (AID 637; in the data active = inhibition above about 30%); conditions: yeast transport mutant growth, absorbance 615 nm, 18 h; stronger effect = higher value
[7] = H69AR cells + 2 uM doxorubicin, measured here: viability with 2 uM doxorubicin, stronger effect = lower value
[8] = H69AR cells, compound alone cytotoxicity

For `Cc1ccc(O)c(-c2cc(C(=O)Nc3ccc(S(=O)(=O)N4CC(C)OC(C)C4)cc3)[nH]n2)c1` (configuration not stated), the viability [1] was 92% (inactive), the viability [2] was 56.7% (inactive) and the viability [3] was 34.8% (active). For the same molecule, the differential viability (reversal) ([4]; H69AR cells + 2 uM doxorubicin) was -8.67% (inactive), the viability [4, 7] was 43.5% and the viability [4, 8] was 34.8%. For the same molecule, the inhibition [5] was -11.1% (inactive) and the inhibition [6] was -1.59% (inactive).

In the case of `COc1ccc(Cn2c(N)c(C#N)c3nc4ccccc4nc32)cc1OC`, the viability [1] is reported as 95% (inactive), the viability [2] is reported as 100% (inactive) and the viability [3] is reported as 99.5% (inactive). The differential viability (reversal) ([4]; H69AR cells + 2 uM doxorubicin) was 12.6% (inactive), the viability [4, 7] was 86.9% and the viability [4, 8] was 99.5%. For the same molecule, the inhibition [5] was -6.58% (inactive) and the inhibition [6] was 0.48% (inactive).

For `O=C1CCC(C(=O)N(Cc2ccco2)C2(C(=O)NC3CCCC3)CCCCC2)N1` (configuration not stated), the viability [1] was 94% (inactive), the viability [2] was 106% (inactive) and the viability [3] was 87.7% (inactive). For the same molecule, the differential viability (reversal) ([4]; H69AR cells + 2 uM doxorubicin) was -8.42% (inactive), the viability [4, 7] was 96.1% and the viability [4, 8] was 87.7%. For the same molecule, the inhibition [5] was -7.81% (inactive) and the inhibition [6] was -1.09% (inactive).

For `N#CCC(=O)Nc1ncn(Cc2ccccc2Cl)n1`, the viability [1] was 95% (inactive), the viability [2] was 105% (inactive) and the viability [3] was 95.2% (inactive). For the same molecule, the differential viability (reversal) ([4]; H69AR cells + 2 uM doxorubicin) was -10.4% (inactive), the viability [4, 7] was 106% and the viability [4, 8] was 95.2%. The inhibition [5] was -4.52% (inactive) and the inhibition [6] was 3.82% (inactive).

With `O=P(CCNCc1ccco1)(c1ccccc1)c1ccccc1` the viability [1] was 110% (inactive), the viability [2] was 97.8% (inactive) and the viability [3] was 97.4% (inactive). The differential viability (reversal) ([4]; H69AR cells + 2 uM doxorubicin) was 2.59% (inactive), the viability [4, 7] was 94.8% and the viability [4, 8] was 97.4%. The inhibition [5] was -5.6% (inactive) and the inhibition [6] was -4.18% (inactive).

For `CC(C)NC(=O)Nc1cccs1`, the viability [1] was 115% (inactive), the viability [2] was 99.5% (inactive) and the viability [3] was 92.1% (inactive). The differential viability (reversal) ([4]; H69AR cells + 2 uM doxorubicin) was -3.51% (inactive), the viability [4, 7] was 95.6% and the viability [4, 8] was 92.1%. The inhibition [5] was 2.47% (inactive) and the inhibition [6] was -0.82% (inactive).

With `CCC(c1nnc(SCC(=O)Nc2ccc(C(=O)Nc3ccccc3OC)cc2)o1)N(C)C` (configuration not stated) the viability [1] was 65% (inactive), the viability [2] was 96.7% (inactive) and the viability [3] was 107% (inactive). The differential viability (reversal) ([4]; H69AR cells + 2 uM doxorubicin) was 7.67% (inactive), the viability [4, 7] was 99% and the viability [4, 8] was 107%. For the same molecule, the inhibition [5] was -6.3% (inactive) and the inhibition [6] was -2.18% (inactive).

With `CNC(=O)OC(C)CNS(=O)(=O)c1ccc(C)cc1` (configuration not stated) the viability [1] was 60% (inactive), the viability [2] was 106% (inactive) and the viability [3] was 97% (inactive). For the same molecule, the differential viability (reversal) ([4]; H69AR cells + 2 uM doxorubicin) was 6.22% (inactive), the viability [4, 7] was 90.8% and the viability [4, 8] was 97%. For the same molecule, the inhibition [5] was -7.4% (inactive) and the inhibition [6] was 0.55% (inactive).

For `O=C(Nc1ccc(Cl)cc1C(=O)O)c1ccc2c(c1)C(=O)N(Cc1ccco1)C2=O`, the viability [1] was 72% (inactive), the viability [2] was 86.6% (inactive) and the viability [3] was 93.3% (inactive). The differential viability (reversal) ([4]; H69AR cells + 2 uM doxorubicin) was 8.62% (inactive), the viability [4, 7] was 84.7% and the viability [4, 8] was 93.3%. The inhibition [5] was -8.49% (inactive) and the inhibition [6] was 0.48% (inactive).

With `O=C(CSc1nnc(-c2ccco2)n1CC1CCCO1)N1CCCCC1` (configuration not stated) the viability [1] was 94% (inactive), the viability [2] was 106% (inactive) and the viability [3] was 97.6% (inactive). The differential viability (reversal) ([4]; H69AR cells + 2 uM doxorubicin) was 4.84% (inactive), the viability [4, 7] was 92.7% and the viability [4, 8] was 97.6%. For the same molecule, the inhibition [5] was -3.6% (inactive) and the inhibition [6] was 0.36% (inactive).

With `Nn1c(SCC(=O)Nc2ccccc2)nnc1-c1cccnc1` the viability [1] was 78% (inactive), the viability [2] was 96.9% (inactive) and the viability [3] was 88.1% (inactive). The differential viability (reversal) ([4]; H69AR cells + 2 uM doxorubicin) was 2.29% (inactive), the viability [4, 7] was 85.8% and the viability [4, 8] was 88.1%. The inhibition [5] was -8% (inactive) and the inhibition [6] was 3.64% (inactive).

With `CCN1C(=O)CC(N2CCC(Nc3ccc(F)cc3)CC2)C1=O` (configuration not stated) the viability [1] was 78% (inactive), the viability [2] was 93.5% (inactive) and the viability [3] was 92.3% (inactive). The differential viability (reversal) ([4]; H69AR cells + 2 uM doxorubicin) was 1.94% (inactive), the viability [4, 7] was 90.3% and the viability [4, 8] was 92.3%. The inhibition [5] was -0.65% (inactive) and the inhibition [6] was -0.98% (inactive).

For `c1ccc(-c2cc(-c3nc(-c4ccccn4)no3)c3ccccc3n2)cc1`, the viability [1] was 139% (inactive), the viability [2] was 63.9% (inactive) and the viability [3] was 59% (inactive). The differential viability (reversal) ([4]; H69AR cells + 2 uM doxorubicin) was 2.75% (inactive), the viability [4, 7] was 56.3% and the viability [4, 8] was 59%. For the same molecule, the inhibition [5] was -2.7% (inactive) and the inhibition [6] was 8% (inactive).

With `CCCNC(=O)N1CCN(S(=O)(=O)c2ccc(C)c(C)c2)CC1` the viability [1] was 85% (inactive), the viability [2] was 112% (inactive) and the viability [3] was 95% (inactive). For the same molecule, the differential viability (reversal) ([4]; H69AR cells + 2 uM doxorubicin) was -0.65% (inactive), the viability [4, 7] was 95.7% and the viability [4, 8] was 95%. For the same molecule, the inhibition [5] was 3.42% (inactive) and the inhibition [6] was 0% (inactive).
